Experimental data published in ChEMBL document CHEMBL4400511, “Benzothiopyranoindole- and pyridothiopyranoindole-based antiproliferative agents targeting topoisomerases” (2019).
The source made the active and inactive calls. The rule behind the calls is not given here.

Key:
[1] = target: DNA topoisomerase 2-alpha (Homo sapiens) (UniProt P11388); test: Inhibition of recombinant human topoisomerase 2alpha assessed as decrease in relaxation of supercoiled pBR322 DNA after 60 mins by ethidium bromide staining based agarose gel electrophoresis method
Sequence of DNA topoisomerase 2-alpha (Homo sapiens) (P11388 whole entry): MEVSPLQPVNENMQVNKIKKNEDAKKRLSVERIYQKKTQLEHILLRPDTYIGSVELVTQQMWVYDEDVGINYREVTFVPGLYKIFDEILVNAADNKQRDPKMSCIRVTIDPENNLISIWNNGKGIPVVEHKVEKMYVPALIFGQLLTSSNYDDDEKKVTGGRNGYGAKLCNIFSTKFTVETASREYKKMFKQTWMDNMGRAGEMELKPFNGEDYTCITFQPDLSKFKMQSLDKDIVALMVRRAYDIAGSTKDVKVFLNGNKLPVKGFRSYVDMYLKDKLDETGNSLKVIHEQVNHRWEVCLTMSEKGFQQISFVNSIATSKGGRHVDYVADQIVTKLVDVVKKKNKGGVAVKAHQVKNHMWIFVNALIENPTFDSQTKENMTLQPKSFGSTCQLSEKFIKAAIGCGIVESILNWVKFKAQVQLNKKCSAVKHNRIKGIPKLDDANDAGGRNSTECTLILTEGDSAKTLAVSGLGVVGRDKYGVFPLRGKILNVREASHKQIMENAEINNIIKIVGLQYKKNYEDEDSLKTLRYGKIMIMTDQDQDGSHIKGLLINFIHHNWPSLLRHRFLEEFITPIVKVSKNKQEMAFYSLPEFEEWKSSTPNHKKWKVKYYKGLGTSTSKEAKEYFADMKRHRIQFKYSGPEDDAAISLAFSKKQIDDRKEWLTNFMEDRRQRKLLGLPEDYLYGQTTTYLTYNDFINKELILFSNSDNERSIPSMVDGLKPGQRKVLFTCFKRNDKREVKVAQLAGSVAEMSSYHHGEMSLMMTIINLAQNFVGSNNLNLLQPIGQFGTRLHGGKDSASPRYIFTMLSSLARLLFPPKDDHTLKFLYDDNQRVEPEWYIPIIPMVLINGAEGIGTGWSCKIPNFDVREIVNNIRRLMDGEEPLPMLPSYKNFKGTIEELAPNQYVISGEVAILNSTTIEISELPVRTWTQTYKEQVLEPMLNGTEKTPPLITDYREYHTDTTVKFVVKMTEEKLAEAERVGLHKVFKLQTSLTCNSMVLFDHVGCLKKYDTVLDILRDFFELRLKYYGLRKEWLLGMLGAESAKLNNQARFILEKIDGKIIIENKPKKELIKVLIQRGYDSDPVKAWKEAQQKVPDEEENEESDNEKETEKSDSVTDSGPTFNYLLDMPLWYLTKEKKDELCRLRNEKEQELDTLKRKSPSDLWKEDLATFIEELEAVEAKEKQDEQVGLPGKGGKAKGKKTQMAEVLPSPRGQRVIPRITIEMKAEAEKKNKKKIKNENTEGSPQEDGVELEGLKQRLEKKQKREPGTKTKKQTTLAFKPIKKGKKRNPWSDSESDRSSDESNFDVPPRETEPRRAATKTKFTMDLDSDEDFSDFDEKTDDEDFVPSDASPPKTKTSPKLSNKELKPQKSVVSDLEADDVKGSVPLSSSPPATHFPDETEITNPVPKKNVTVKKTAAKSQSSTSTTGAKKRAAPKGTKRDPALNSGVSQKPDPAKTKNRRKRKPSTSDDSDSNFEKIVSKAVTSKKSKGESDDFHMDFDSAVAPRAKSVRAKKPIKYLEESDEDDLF
In short: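 Topo II was incubated with supercoiled pBR322 DNA, with or without compound at a series of µM concentrations. Read-out is topoisomer formation from supercoiled DNA on a gel. Reference is 10 µM m-AMSA.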

[2] = target: T1, DNA topoisomerase 1 (Homo sapiens) (UniProt P11387); test: Inhibition of recombinant human topoisomerase 1 assessed as decrease in relaxation of supercoiled pBR322 DNA after 60 mins by ethidium bromide staining based agarose gel electrophoresis method
T1 sequence (whole entry): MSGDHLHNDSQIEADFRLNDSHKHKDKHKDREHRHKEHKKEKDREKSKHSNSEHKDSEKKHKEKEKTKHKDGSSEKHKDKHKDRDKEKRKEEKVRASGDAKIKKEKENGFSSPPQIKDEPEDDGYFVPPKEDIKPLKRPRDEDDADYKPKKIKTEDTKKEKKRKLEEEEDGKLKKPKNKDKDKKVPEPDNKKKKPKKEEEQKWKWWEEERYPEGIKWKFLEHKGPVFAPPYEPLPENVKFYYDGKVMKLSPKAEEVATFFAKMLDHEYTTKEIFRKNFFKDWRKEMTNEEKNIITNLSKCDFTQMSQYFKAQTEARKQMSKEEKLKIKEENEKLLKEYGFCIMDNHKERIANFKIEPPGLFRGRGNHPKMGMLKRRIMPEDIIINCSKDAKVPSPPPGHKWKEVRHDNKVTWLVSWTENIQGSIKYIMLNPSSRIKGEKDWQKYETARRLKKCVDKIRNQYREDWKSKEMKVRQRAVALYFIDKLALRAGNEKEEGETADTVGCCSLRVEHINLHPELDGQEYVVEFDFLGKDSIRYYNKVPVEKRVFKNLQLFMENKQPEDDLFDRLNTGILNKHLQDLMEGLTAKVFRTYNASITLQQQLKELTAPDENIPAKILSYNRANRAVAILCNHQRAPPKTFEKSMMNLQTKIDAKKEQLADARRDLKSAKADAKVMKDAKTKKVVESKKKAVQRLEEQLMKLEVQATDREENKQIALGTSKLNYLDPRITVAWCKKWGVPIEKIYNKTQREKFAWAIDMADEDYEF
In short: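 Human recombinant Topo I was incubated with supercoiled pBR322 DNA, with or without compound at a series of µM concentrations. Read-out is the number of relaxed topoisomers formed.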

[3] = tested on: HeLa; test: Growth inhibition in human HeLa cells after 72 hrs by trypan blue dye-based assay; format: functional
In short: (§1)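 Three human tumour lines were used: HeLa (cervix adenocarcinoma), A-431 (epidermoid/squamous carcinoma) and MSTO-211H (biphasic mesothelioma). GI50 is the µM concentration giving 50% cell death relative to the untreated control culture. Ellipticine was run as reference.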

[4] = tested on: Salmon testes DNA; test: Binding affinity to salmon DNA at compound to DNA ratio of 0.04 by linear flow dichroism analysis; format: nucleic-acid assay; settings: Salmonidae
[5] = target: T1, DNA topoisomerase 1 (Homo sapiens); test: Poison activity at recombinant human topoisomerase-1 assessed as stabilization of covalent topo-1-DNA cleavage complex by measuring nicked DNA formation at 0.5 to 50 uM using supercoiled pBR322 DNA as substrate after 60 mins by agarose gel electrophoresis method
In short: (§2)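 Cleavable-complex assay: supercoiled pBR322 DNA was incubated with Topo I, with or without compound at a series of µM concentrations. Nicked DNA formation marks covalent complex stabilisation. Reference is 0.5 µM camptothecin.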

[6] = target: DNA topoisomerase 2-alpha (Homo sapiens) (UniProt P11388); test: Poison activity at recombinant human topoisomerase-2 assessed as stabilization of covalent topo-2-DNA cleavage complex by measuring linear DNA formation at 10 uM using supercoiled pBR322 DNA as substrate after 60 mins by agarose gel electrophoresis method
In short: (§3)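 Cleavable-complex assay: supercoiled pBR322 DNA was incubated with Topo II, with or without compound at a series of µM concentrations. Enzyme-mediated linear DNA marks cleavage-complex stabilisation. Reference poison is 10 µM m-AMSA.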

[7] = tested on: A-431; test: Growth inhibition in human A431 cells after 72 hrs by trypan blue dye-based assay; format: functional; settings: A-431, 72 h; in short: as §1
[8] = tested on: MSTO-211H; test: Growth inhibition in human MSTO-211H cells after 72 hrs by trypan blue dye-based assay; format: functional; in short: as §1
[9] = tested on: Salmon testes DNA; test: Binding affinity to salmon DNA at compound to DNA ratio of 0.08 by linear flow dichroism analysis; format: nucleic-acid assay; settings: Salmonidae
[10] = target: T1, DNA topoisomerase 1 (Homo sapiens); test: Poison activity at recombinant human topoisomerase-1 assessed as stabilization of covalent topo-1-DNA cleavage complex by measuring nicked DNA formation using supercoiled pBR322 DNA as substrate after 60 mins by agarose gel electrophoresis method; in short: as §2
[11] = tested on: Salmon testes DNA; test: Binding affinity to salmon DNA at compound to DNA ratio of 0.02 to 0.04 by linear flow dichroism analysis; format: nucleic-acid assay; settings: Salmonidae
[12] = target: DNA topoisomerase 2-alpha (Homo sapiens) (UniProt P11388); test: Poison activity at recombinant human topoisomerase-2 assessed as stabilization of covalent topo-2-DNA cleavage complex by measuring linear DNA formation up to 50 uM using supercoiled pBR322 DNA as substrate after 60 mins by agarose gel electrophoresis method; in short: as §3

Structure (SMILES) | inhibition [1] | inhibition [2] | GI50 [3] | Activity [4] | Activity [5] | Activity [6] | GI50 [7] | GI50 [8] | Activity [9] | Activity [10] | Activity [11] | Activity [12]
CCN(CC)CCn1c2cc(OC)c(OC)cc2c2sc3cc(Cl)ccc3c(=O)c21 | Dose-dependent effect | Dose-dependent effect | 4550 nM | Active | inactive | Active | 2220 nM | 2370 nM | – | – | – | –
COc1ccc2c(c1)c1sc3ncccc3c(=O)c1n2CCN(C)C | Dose-dependent effect | Dose-dependent effect | 2710 nM | Active | inactive | Active | 1420 nM | 750 nM | – | – | – | –
CCN(CC)CCn1c2cc(OC)c(OC)cc2c2sc3cc(OC)ccc3c(=O)c21 | Dose-dependent effect | Dose-dependent effect | 1750 nM | Active | inactive | Active | 670 nM | 360 nM | – | – | – | –
CCN(CC)CCn1c2ccc(OC)cc2c2sc3ncccc3c(=O)c21 | Dose-dependent effect | Dose-dependent effect | 2610 nM | Active | inactive | Active | 1900 nM | 700 nM | – | – | – | –
CCN(CC)CCn1c2ccc(OC)cc2c2sc3ccccc3c(=O)c21 | Dose-dependent effect | Dose-dependent effect | 2790 nM | – | inactive | Active | 2080 nM | 1610 nM | Active | – | – | –
CCN(CC)CCn1c2ccc(Cl)cc2c2sc3cc(Cl)ccc3c(=O)c21 | Dose-dependent effect | Dose-dependent effect | 4310 nM | – | inactive | Active | 3290 nM | 2990 nM | Active | – | – | –
COc1ccc2c(c1)c1sc3cc(Cl)ccc3c(=O)c1n2CCN(C)C | Dose-dependent effect | Dose-dependent effect | 2790 nM | – | inactive | Active | 2670 nM | 2960 nM | Active | – | – | –
CCN(CC)CCn1c2ccc(Cl)cc2c2sc3ncccc3c(=O)c21 | Dose-dependent effect | Dose-dependent effect | 4200 nM | Active | inactive | Active | 1790 nM | 1420 nM | – | – | – | –
CN(C)CCn1c2ccc(Cl)cc2c2sc3ncccc3c(=O)c21 | Dose-dependent effect | Dose-dependent effect | 3020 nM | Active | inactive | Active | 2000 nM | 2360 nM | – | – | – | –
CCN(CC)CCn1c2cc(OC)c(OC)cc2c2sc3ncccc3c(=O)c21 | Dose-dependent effect | Dose-dependent effect | 6930 nM | Active | Active | Active | 2670 nM | 620 nM | – | – | – | –
CN(C)CCn1c2ccc(Cl)cc2c2sc3cc(Cl)ccc3c(=O)c21 | Dose-dependent effect | Dose-dependent effect | 2660 nM | – | inactive | Active | 1760 nM | 1640 nM | Active | – | – | –
COc1cc2c3sc4cc(Cl)ccc4c(=O)c3n(CCN(C)C)c2cc1OC | Dose-dependent effect | Dose-dependent effect | 3540 nM | Active | inactive | Active | 3190 nM | 1820 nM | – | – | – | –
COc1cc(NS(C)(=O)=O)ccc1Nc1c2ccccc2nc2ccccc12 | – | – | – | – | – | Active | – | – | – | – | – | –
CCN(CC)CCn1c2ccc(OC)cc2c2sc3cc(Cl)ccc3c(=O)c21 | Dose-dependent effect | Dose-dependent effect | 3210 nM | – | inactive | Active | 5440 nM | 4190 nM | Active | – | – | –
COc1cc2c3sc4ncccc4c(=O)c3n(CCN(C)C)c2cc1OC | Dose-dependent effect | Dose-dependent effect | 1700 nM | – | Active | – | 710 nM | 350 nM | – | Dose-dependent effect | Active | inactive
CN(C)CCn1c2ccccc2c2sc3ncccc3c(=O)c21 | Dose-dependent effect | Dose-dependent effect | 1550 nM | Active | inactive | Active | 540 nM | 1080 nM | – | – | – | –
COc1ccc2c(c1)c1sc3ccccc3c(=O)c1n2CCN(C)C | Dose-dependent effect | Dose-dependent effect | 5810 nM | – | inactive | Active | 2240 nM | 2370 nM | Active | – | – | –
CCN(CC)CCn1c2ccccc2c2sc3ncccc3c(=O)c21 | Dose-dependent effect | Dose-dependent effect | 2570 nM | Active | inactive | Active | 470 nM | 1330 nM | – | – | – | –
COc1ccc2c(=O)c3c(sc2c1)c1cc(OC)c(OC)cc1n3CCN(C)C | Dose-dependent effect | Dose-dependent effect | 740 nM | Active | inactive | Active | 480 nM | 440 nM | – | – | – | –
CCN(CC)CCn1c2cc(OC)c(OC)cc2c2sc3ccccc3c(=O)c21 | Dose-dependent effect | Dose-dependent effect | 1770 nM | Active | Active | Active | 1110 nM | 700 nM | – | – | – | –
Cc1c2ccncc2c(C)c2c1[nH]c1ccccc12 [ELLIPTECINE] | – | – | 470 nM | – | – | – | 650 nM | 770 nM | – | – | Active | –
